Data set [1] relates to Nucleic Acid. The data set can be described thus: B app constant towards DNA. Type of data set: nucleic-acid assay. The following applies: Bos taurus. In a few lines: (§1)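 Association constants for DNA binding were derived from absorption changes of calf thymus DNA at 6 × 10^-7 M, expressed as mononucleotide concentration. The buffer was 50 mM Tris-HCl, pH 7.4, with 0.1 M NaCl.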

For data set [2], the system named is Nucleic Acid. Kind of data set: Apparent association constant towards DNA at concentration of 10e-7/M. The following applies: Bos taurus. The data set is classed as nucleic-acid assay. In a few lines:
as §1

Data set [3] relates to Mus musculus. The data set can be described thus: In Vivo evaluation for the antitumor activity on grafted tumor friend cells at the dose 5 mg/kg and Increase in the life span. Type of data set: functional. In a few lines:
(§2)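 Friend tumor cells, 10^6, injected iv into syngeneic mice. Mice randomized in groups of 16. Drug dissolved in acidified saline (equimolar acetic acid) and given as a single iv dose 3 days after inoculation. Median survival time recorded. %ILS = (treated median survival − control median survival)/control median survival × 100.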

Data set [4] deals with Mus musculus. Kind of data set: In Vivo antitumor activity on grafted tumor friend cells at the dose 5 mg/kg and decrease in intravenous 10 e 6 cells and median survival time. Type of data set: functional. In a few lines:
as §2

Data set [5] concerns Mus musculus. The data set can be described thus: In vivo antitumor activity on L1210 leukemia cells at the dose 5 mg/kg administered intraperitoneally 1 day after 10 e5 L1210 leukemia cells and range of deaths. The data set is classed as functional. The settings on record: route intraperitoneal.
In data set [6] the test system is Mus musculus. Kind of data set: In vivo evaluation of antitumor activity on L1210 leukemia cells at the dose 5 mg/kg administered intraperitoneally 1 day after 10 e5 L1210 leukemia cells and increase in life span;. The data set is classed as functional. The settings on record: L1210, ip, 24 h, route intraperitoneal.
The subject of data set [7] is Mus musculus. The data set can be described thus: In vivo evaluation of antitumor activity on L1210 leukemia cells at the dose 5 mg/kg administered intraperitoneally 1 day after 10 e5 L1210 leukemia cells and Mean survival time. The data set is classed as functional. The following applies: route intraperitoneal.
The subject of data set [8] is Mus musculus. Kind of data set: In vivo acute toxicity (nonlethal dose) against mice by intraperitoneal administration. The data set is classed as organism-based. The settings on record: ip. In outline: (§3)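 Mice (ICFW, C3H or B6D2 F1; 6-8 weeks; 22-24 g) in five groups of six. Drug dissolved in acidified saline (equimolar acetic acid) and given as a single ip or iv dose of 2, 5, 10, 25 or 50 mg/kg. Mortality observed over 30 days to set the lethal dose (LD100) and the highest nonlethal dose (LD0).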

For data set [9], the system named is Mus musculus. The data set can be described thus: In vivo acute toxicity (lethal dose) against mice by intraperitoneal administration. Type of data set: organism-based. The following applies: ip. In outline: as §3
Data set [10] concerns Friend leukemia cells (Mus musculus). The data set can be described thus: In vitro concentration required for growth inhibition of murine Friend leukemia cell. The settings on record: read-out: ID50 (the source's name).
For data set [11], the system named is Mus musculus. Kind of data set: In vivo acute toxicity (nonlethal dose) against mice by intravenous administration. The data set is classed as organism-based. In a few lines: as §3
The subject of data set [12] is Mus musculus. Kind of data set: In vivo acute toxicity (lethal dose) against mice by intravenous administration. Type of data set: organism-based. In a few lines: as §3
Data set [13] relates to Mus musculus. The data set can be described thus: In vivo evaluation for the antitumor activity on L1210 leukemia cells at the dose 15 mg/kg administered intraperitoneally estimated as increase in life span. The data set is classed as functional. The settings on record: L1210, ip, route intraperitoneal.
The test system of data set [14] is Mus musculus. The data set can be described thus: In Vivo evaluation for the antitumor activity on grafted tumor friend cells at the dose 20 mg/kg and Increase in the life span was determined. The data set is classed as functional. In outline:
as §2

For data set [15], the system named is Mus musculus. Kind of data set: In Vivo antitumor activity on grafted tumor friend cells at the dose 20 mg/kg and decrease in intravenous 10 e 6 cells and median survival time. The data set is classed as functional. In a few lines:
as §2

For data set [16], the system named is Mus musculus. Kind of data set: In vivo antitumor activity on L1210 leukemia cells at the dose 15 mg/kg administered intraperitoneally estimated as range of deaths. Type of data set: functional. The following applies: route intraperitoneal.
Data set [17] has as its system Mus musculus. Kind of data set: In vivo evaluation for the antitumor activity on L1210 leukemia cells at the dose 15 mg/kg administered intraperitoneally estimated as Mean survival time. Type of data set: functional. The following applies: route intraperitoneal.
Data set [18] concerns Nucleic Acid. The data set can be described thus: Apparent association constant towards DNA at concentration of […]. Type of data set: nucleic-acid assay. The following applies: Bos taurus. In a few lines:
as §1

The subject of data set [19] is Nucleic Acid. Kind of data set: Apparent association constant towards DNA at concentration of 10 E-7/M. The settings on record: Bos taurus. The data set is classed as nucleic-acid assay. In outline:
as §1

Data set [20] has as its system Nucleic Acid. The data set can be described thus: Apparent association constant towards DNA at concentration of 1E-7/M. Type of data set: nucleic-acid assay. The following applies: Bos taurus. In outline: as §1
Data set [21] has as its system Mus musculus. The data set can be described thus: In vivo evaluation for the antitumor activity on L1210 leukemia cells at the dose 15 mg/kg administered intraperitoneally 1 day after 10 e5 L1210 leukemia cells and increase in life span;(P<0.01). The settings on record: L1210, ip, 24 h, route intraperitoneal. The data set is classed as functional.
In data set [22] the test system is Mus musculus. Kind of data set: In vivo antitumor activity on L1210 leukemia cells at the dose 15 mg/kg administered intraperitoneally 1 day after 10 e5 L1210 leukemia cells and range of deaths. The following applies: route intraperitoneal. Type of data set: functional.
Data set [23] deals with Mus musculus. Kind of data set: In vivo evaluation for the antitumor activity on L1210 leukemia cells at the dose 15 mg/kg administered intraperitoneally. Type of data set: functional. The settings on record: route intraperitoneal.

A value given as a limit tells only on which side of the number the result lay.

In the case of `COc1ccc2[nH]c3c(C)c4ccnc(NCCN)c4cc3c2c1`, the Bapp in [1] was 0.135. In data set [2], the K app is 3.3e+07 M⁻¹. Further, the ILS at 5 mg/kg in data set [3] worked out at 18.8%; in data set [6] it was 8.7%. The values for the MST in data set [4] and in [7] were 10.1 days and 13.8 days, respectively. The compound further yielded a Range of deaths in data set [5] of 20 days. In data set [8], this compound gave an LD0 of 5 mg/kg. Also, the LD100 in [9] came to 10 mg/kg. Moreover, the IC50 in data set [10] was 100 nM.

For `COc1ccc2[nH]c3c(C)c4ccnc(NCCCN5CCN(CCCN)CC5)c4cc3c2c1`, the values for the LD0 in data set [11] and in data set [8] were < 1 mg/kg and 25 mg/kg, respectively. In addition, the LD100 worked out at 2.5 mg/kg in data set [12] and 50 mg/kg in data set [9]. For the same compound, the IC50 in [10] worked out at 200 nM.

For the compound `Cc1c2cc[n+](C)cc2c(C)c2c1[nH]c1ccc(O)cc12` [ELLIPTINIUM], the IC50 in data set [10] amounted to 300 nM.

In turn, `CCN(CC)CCCNc1nccc2c(C)c3[nH]c4ccc(OC)cc4c3c(C)c12` [RETELLIPTINE] registered a Bapp in data set [1] of 0.16. Moreover, in [2], the K app turned out to be 3.15e+07 M⁻¹. Further, the increase in life span (ILS) at 15 mg/kg in data set [13] was 134%. This compound came in with an ILS at 20 mg/kg in [14] of 24.7%. For the same compound, the MST in data set [15] is 10.6 days; in data set [17], 25 days. Moreover, the Range of deaths in data set [16] is 35 days. Further, the LD0 was determined as 20 mg/kg in data set [11] and 15 mg/kg in data set [8]. In addition, the LD100 in data set [12] and in data set [9] was 60 mg/kg in each case. In data set [10], the IC50 came to 300 nM.

`COc1ccc2[nH]c3c(C)c4ccnc(NCCCN(C)C)c4cc3c2c1` returned a Bapp in [1] of 0.09. Further, the K app in data set [18] amounted to 3.15e+07 M⁻¹. The IC50 in data set [10] is 1000 nM.

Take `COc1ccc2[nH]c3c(C)c4ccnc(Nc5ccc(NS(C)(=O)=O)cc5)c4cc3c2c1`: the IC50 in [10] was 2000 nM.

Turning to `COc1ccc2[nH]c3c(C)c4ccnc(NCCN(C)C)c4cc3c2c1`, the Bapp in data set [1] was 0.11. Besides, the K app in data set [2] was found to be 2.8e+07 M⁻¹. For the same compound, in data set [10], the IC50 turned out to be 800 nM.

Take `CCN(CCCN)CCCNc1nccc2c(C)c3[nH]c4ccc(OC)cc4c3cc12`: the LD0 in data set [8] is 5 mg/kg. In [9], this compound returned an LD100 of 15 mg/kg. The IC50 in data set [10] worked out at 200 nM.

On to `COc1ccc2[nH]c3c(C)c4cc[n+](C)c(N(C)C)c4cc3c2c1`, for which the IC50 in data set [10] was > 100000 nM.

In turn, `COc1ccc2[nH]c3c(C)c4ccnc(NCCCN)c4cc3c2c1` had a Bapp in data set [1] of 0.07. Also, the K app in data set [19] was determined as 3.05e+07 M⁻¹. Besides, the IC50 in data set [10] was 200 nM.

Consider `Cc1c2ccnc(NCCCN)c2cc2c1[nH]c1ccc(OCc3ccccc3)cc12`, for which the IC50 in data set [10] was determined as 300 nM.

For the compound `CCN(CC)CCCNc1nccc2c(C)c3[nH]c4ccc(OC)cc4c3cc12`, the Bapp in data set [1] came out at 0.1. Besides, the K app in data set [20] came out at 3.15e+07 M⁻¹. For the same compound, the ILS at 15 mg/kg in data set [21] worked out at 24.6%. In data set [22], this compound returned a Range of deaths of 19 days. The MST in data set [23] came out at 14.3 days. Besides, the LD0 in [8] stood at 15 mg/kg. This compound also had an LD100 in data set [9] of 30 mg/kg. Also, in data set [10], the IC50 was determined as 5000 nM.

Take `COc1ccc2[nH]c3c(C)c4ccnc(NCCCn5ccnc5)c4cc3c2c1`: the IC50 in data set [10] was found to be 500 nM.

In general, ILS refers to the gain in survival time of treated over control animals, in per cent.

The values are drawn from ChEMBL document CHEMBL1121556, “Structure-activity relationships in a series of newly synthesized 1-amino-substituted ellipticine derivatives” (J Med Chem, 1980).
